Measurements published in ChEMBL document CHEMBL1132764, “Solution-phase combinatorial synthesis and evaluation of piperazine-2,5-dione derivatives” (2000).
≈ marks a conversion by molar mass, not a printed value.

These molecules were tested on Artemia salina (assay: (§1) Compound was tested for brine shrimp (Artemia salina) toxicity measured as the lowest value at which severe inhibition of nauplii movement was observed). Settings: not given.
Assay type: functional
Outline: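 Artemia salina eggs held 24 h in artificial seawater; about 20 nauplii per well in 980 µL brine. Compound added as 1-100 µg in 20 µL DMSO, top concentration 100 µg/mL, each concentration in quadruplicate. Incubated 24 h at 26 °C. Larvae scored against DMSO controls (control deaths <10%). Assay conditions validated with caffeine.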

Row | SMILES | lowest concentration causing severe inhibition of nauplii movement
1 | COc1ccc(/C=c2\[nH]c(=O)/c(=C/c3ccc(OC)cc3)[nH]c2=O)cc1 | >100 µg/mL
2 | COc1ccc(/C=c2\[nH]c(=O)/c(=C/c3cccs3)[nH]c2=O)cc1OC | >100 µg/mL
3 | O=c1[nH]/c(=C\c2cccs2)c(=O)[nH]/c1=C\c1ccccn1 | 100 µg/mL
4 | CC(C)/C=c1\[nH]c(=O)/c(=C/C(C)C)[nH]c1=O | >100 µg/mL
5 | COc1cc(OC)c(/C=c2\[nH]c(=O)/c(=C/c3cccs3)[nH]c2=O)c(OC)c1 | >100 µg/mL
6 | COc1cc(/C=c2\[nH]c(=O)/c(=C/c3cc(OC)c(OC)c(OC)c3)[nH]c2=O)cc(OC)c1OC | >100 µg/mL
7 | COc1ccc(/C=c2\[nH]c(=O)/c(=C/c3ccc([N+](=O)[O-])cc3)[nH]c2=O)cc1 | >100 µg/mL
8 | COc1cc(/C=c2\[nH]c(=O)/c(=C/c3ccccn3)[nH]c2=O)cc(OC)c1OC | 100 µg/mL
9 | O=c1[nH]/c(=C\c2ccccc2[N+](=O)[O-])c(=O)[nH]/c1=C\c1ccc([N+](=O)[O-])cc1 | >100 µg/mL
10 | C/C=c1\[nH]c(=O)/c(=C/CCCCC)[nH]c1=O | >100 µg/mL
11 | C/C=c1\[nH]c(=O)c(=CC=Cc2ccccc2)[nH]c1=O | >100 µg/mL
12 | O=c1[nH]/c(=C\c2cccs2)c(=O)[nH]/c1=C\c1cccs1 | >100 µg/mL
13 | COc1cc(OC)c(/C=c2\[nH]c(=O)/c(=C/c3c[nH]c4ccccc34)[nH]c2=O)c(OC)c1 | >100 µg/mL
14 | C/C=c1\[nH]c(=O)/c(=C/C=C/C)[nH]c1=O | >100 µg/mL
15 | COc1ccc(/C=c2\[nH]c(=O)/c(=C/c3cc(OC)c(OC)c(OC)c3)[nH]c2=O)cc1OC | 100 µg/mL
16 | COc1cc(/C=c2\[nH]c(=O)/c(=C/c3cc(OC)c(OC)c(OC)c3)[nH]c2=O)cc(OC)c1 | 100 µg/mL
17 | COc1cc(/C=c2\[nH]c(=O)/c(=C/c3c[nH]c4ccccc34)[nH]c2=O)cc(OC)c1 | >100 µg/mL
18 | O=c1[nH]/c(=C\c2ccc(Cl)cc2)c(=O)[nH]/c1=C\c1ccc(Cl)cc1 | >100 µg/mL
19 | C/C=C/C=c1\[nH]c(=O)/c(=C/C(C)C)[nH]c1=O | >100 µg/mL
20 | COc1ccc(/C=c2\[nH]c(=O)/c(=C/c3ccc(Cl)cc3)[nH]c2=O)cc1 | >100 µg/mL

Row | SMILES | lowest concentration causing severe inhibition of nauplii movement
21 | O=c1[nH]/c(=C\c2c[nH]c3ccccc23)c(=O)[nH]/c1=C\c1c[nH]c2ccccc12 | >100 µg/mL
22 | O=c1[nH]/c(=C\c2ccc([N+](=O)[O-])cc2)c(=O)[nH]/c1=C\c1ccc(Cl)cc1 | >100 µg/mL
23 | CC/C=c1\[nH]c(=O)c(=CC=Cc2ccccc2)[nH]c1=O | >100 µg/mL
24 | COc1ccc(/C=c2\[nH]c(=O)/c(=C/c3ccc(OC)c(OC)c3)[nH]c2=O)cc1OC | >100 µg/mL
25 | C/C=C/C=c1\[nH]c(=O)/c(=C/CC)[nH]c1=O | >100 µg/mL
26 | O=c1[nH]/c(=C\c2ccc([N+](=O)[O-])cc2)c(=O)[nH]/c1=C\c1ccccc1 | >100 µg/mL
27 | COc1cc(OC)c(/C=c2\[nH]c(=O)/c(=C/c3cc(OC)c(OC)c(OC)c3)[nH]c2=O)c(OC)c1 | >100 µg/mL
28 | O=c1[nH]/c(=C\c2ccccc2[N+](=O)[O-])c(=O)[nH]/c1=C\c1ccccc1 | >100 µg/mL
29 | COc1cc(/C=c2\[nH]c(=O)/c(=C/c3ccc(OC)c(OC)c3)[nH]c2=O)cc(OC)c1 | >100 µg/mL
30 | C/C=C/C=c1\[nH]c(=O)/c(=C/CCCCC)[nH]c1=O | 100 µg/mL
31 | C/C=C/C=c1\[nH]c(=O)/c(=C/C=C/C)[nH]c1=O | >100 µg/mL
32 | C/C=c1\[nH]c(=O)/c(=C/CC)[nH]c1=O | >100 µg/mL
33 | COc1cc(/C=c2\[nH]c(=O)/c(=C/c3c(OC)cc(OC)cc3OC)[nH]c2=O)cc(OC)c1 | 100 µg/mL
34 | CCCCC/C=c1\[nH]c(=O)/c(=C/C(C)C)[nH]c1=O | >100 µg/mL
35 | CC/C=c1\[nH]c(=O)/c(=C/CC)[nH]c1=O | >100 µg/mL
36 | O=c1[nH]/c(=C\c2c[nH]c3ccccc23)c(=O)[nH]/c1=C\c1cccs1 | >100 µg/mL
37 | COc1ccc(/C=c2\[nH]c(=O)/c(=C/c3ccccc3[N+](=O)[O-])[nH]c2=O)cc1 | >100 µg/mL
38 | CC/C=c1\[nH]c(=O)/c(=C/C(C)C)[nH]c1=O | >100 µg/mL
39 | C/C=c1\[nH]c(=O)/c(=C/C)[nH]c1=O | 100 µg/mL
40 | O=c1[nH]/c(=C\c2ccccc2[N+](=O)[O-])c(=O)[nH]/c1=C\c1ccc(Cl)cc1 | >100 µg/mL

Row | SMILES | lowest concentration causing severe inhibition of nauplii movement
41 | O=c1[nH]/c(=C\c2ccc(O)cc2)c(=O)[nH]/c1=C\c1ccccc1 | >100 µg/mL
42 | CC/C=c1\[nH]c(=O)/c(=C/CCCCC)[nH]c1=O | 100 µg/mL
43 | O=c1[nH]/c(=C\c2ccc([N+](=O)[O-])cc2)c(=O)[nH]/c1=C\c1ccc([N+](=O)[O-])cc1 | >100 µg/mL
44 | COc1cc(OC)c(/C=c2\[nH]c(=O)/c(=C/c3c(OC)cc(OC)cc3OC)[nH]c2=O)c(OC)c1 | 100 µg/mL
45 | O=c1[nH]/c(=C\c2ccccc2)c(=O)[nH]/c1=C\c1ccccc1 | >100 µg/mL
46 | O=c1[nH]/c(=C\c2ccccn2)c(=O)[nH]/c1=C\c1ccccn1 | 100 µg/mL
47 | O=c1[nH]/c(=C\c2ccccc2[N+](=O)[O-])c(=O)[nH]/c1=C\c1ccccc1[N+](=O)[O-] | >100 µg/mL
48 | COc1cc(/C=c2\[nH]c(=O)/c(=C/c3cccs3)[nH]c2=O)cc(OC)c1OC | >100 µg/mL
49 | O=c1[nH]/c(=C\c2c[nH]c3ccccc23)c(=O)[nH]/c1=C\c1ccccn1 | >100 µg/mL
50 | COc1cc(OC)c(/C=c2\[nH]c(=O)/c(=C/c3ccccn3)[nH]c2=O)c(OC)c1 | >100 µg/mL
51 | O=c1[nH]/c(=C\c2ccc(Cl)cc2)c(=O)[nH]/c1=C\c1ccccc1 | >100 µg/mL
52 | COc1cc(OC)c(/C=c2\[nH]c(=O)/c(=C/c3ccc(OC)c(OC)c3)[nH]c2=O)c(OC)c1 | >100 µg/mL
53 | CC(C)/C=c1\[nH]c(=O)c(=CC=Cc2ccccc2)[nH]c1=O | >100 µg/mL
54 | CCCCC/C=c1\[nH]c(=O)/c(=C/CCCCC)[nH]c1=O | 100 µg/mL
55 | COc1cc(/C=c2\[nH]c(=O)/c(=C/c3cc(OC)cc(OC)c3)[nH]c2=O)cc(OC)c1 | >100 µg/mL
56 | COc1ccc(/C=c2\[nH]c(=O)/c(=C/c3c[nH]c4ccccc34)[nH]c2=O)cc1OC | >100 µg/mL
57 | COc1cc(/C=c2\[nH]c(=O)/c(=C/c3c[nH]c4ccccc34)[nH]c2=O)cc(OC)c1OC | 100 µg/mL
58 | COc1ccc(/C=c2\[nH]c(=O)/c(=C/c3ccccc3)[nH]c2=O)cc1 | >100 µg/mL

The molecules below were run on Artemia salina (assay: as §1). Settings: read-out: LD50 (the source's name).
Assay type: functional
Outline: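 Artemia salina eggs held 24 h in artificial seawater; about 20 nauplii per well in 980 µL brine. Compound added at 1-100 µg in 20 µL DMSO, top level 100 µg/mL (solubility limit), each concentration in quadruplicate. Incubated 24 h at 26 °C. Nauplii movement inhibition and survival scored against DMSO controls, with control deaths <10%.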

Row | SMILES | LC50
59 | COc1ccc(/C=c2\[nH]c(=O)/c(=C/c3ccccn3)[nH]c2=O)cc1OC | 60 µg/mL (≈ 171 µM)
60 | COc1cc(/C=c2\[nH]c(=O)/c(=C/c3ccccn3)[nH]c2=O)cc(OC)c1 | 36 µg/mL (≈ 102 µM)
61 | COc1cc(/C=c2\[nH]c(=O)/c(=C/c3cccs3)[nH]c2=O)cc(OC)c1 | 18 µg/mL (≈ 50.5 µM)
